Consider 22 molecules from ChEMBL document CHEMBL4004861, “Novel 2,3-disubstituted quinazoline-4(3H)-one molecules derived from amino acid linked sulphonamide as a potent malarial antifolates for DHFR inhibition” (Eur J Med Chem, 2017).

Data set [1] has as its system Plasmodium falciparum. The experiment in a line: Antimalarial activity against Plasmodium falciparum. In kind it is functional. Summed up: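 Drug stocks diluted in complete medium (RPMI 1640 plus 10% human serum) over seven dilutions, 0.0001 up to 100 mg/mL as printed. Reference antimalarials run as positive controls in every experiment. Percent inhibition at each concentration was calculated against untreated control to give IC50.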

In data set [2] the test system is Plasmodium falciparum. Put plainly: Antimalarial activity against Plasmodium falciparum assessed as reduction in parasitic LDH activity by Malstat reagent based spectrophotometric method. In kind it is functional. Summed up:
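Parasite lactate dehydrogenase (Malstat) read spectrophotometrically at 650 nm. Compounds were in RPMI 1640 with 10% human serum, seven dilutions.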

The test system of data set [3] is Plasmodium falciparum. The experiment in a line: Antimalarial activity against Plasmodium falciparum infected in RBC after 5 days by MTT assay. In kind it is functional. Summed up: (§1)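 MTT reduction, run in parallel on infected and on normal uninfected RBC cultures and read at 565 and 690 nm. Compounds were in RPMI 1640 with 10% human serum, seven dilutions. Drug-free, parasite-free RBC cultures were set as maximum activity, with untreated, uninfected and cell-free controls. EC50 (parasite) and CC50 (RBC) were derived, and SI = CC50/EC50.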

Data set [4] is described as follows: Selectivity index, ratio of CC50 for RBC (unknown origin) to EC50 for Plasmodium falciparum infected in RBC. The method, boiled down:
as §1

For another data set, the target named is T1, Dihydrofolate reductase (Bos taurus, UniProt P00376).
T1 sequence (P00376 whole entry): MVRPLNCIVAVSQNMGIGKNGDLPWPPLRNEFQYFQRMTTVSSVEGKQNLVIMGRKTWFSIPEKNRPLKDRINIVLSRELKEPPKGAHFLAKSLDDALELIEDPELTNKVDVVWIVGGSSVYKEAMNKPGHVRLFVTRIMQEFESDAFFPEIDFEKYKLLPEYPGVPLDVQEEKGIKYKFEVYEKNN
The experiment in a line: Inhibition of bovine liver DHFR using FH2 as substrate preincubated for 2 mins followed by substrate addition in presence of NADPH.

Another data set relates to Vero. Put plainly: Cytotoxicity against African green monkey Vero cells assessed as reduction in cell viability up to 15 ug/ml after 72 hrs by MTT assay. In kind it is cell-based. The following applies: chlorocebus sabaeus. The method, boiled down: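 Vero cells were exposed to compounds for 72 h at 37 °C, with MTT conversion to formazan read at 540 nm. Viability was calculated relative to cells treated with 0.1% DMSO medium. Triplicate treatments; IC50 derived. Cells were tested up to 15 µg/mL.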

Data set [5] in a line: Selectivity index, ratio of IC50 for African green monkey Vero cells to IC50 for bovine liver DHFR. The method, boiled down: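 Bovine liver DHFR (0.02 units) in 50 mM Tris-HCl pH 7.4 with 50 µM NADPH, compounds in DMSO at final 10⁻¹¹–10⁻⁵ M, total volume 2.0 ml. Mixture held 2 min at room temperature, then started with 25 µM FH2, and ΔA/min at 340 nm recorded. […] SI = Vero IC50 / DHFR IC50, triplicate averages.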

Converted amounts (≈) assume the structure as drawn.

On to `CC(C)CC(NS(=O)(=O)c1ccc(N)cc1)c1nc2ccccc2c(=O)n1-c1ccccc1[N+](=O)[O-]` (stereo not drawn), for which the IC50 with Plasmodium falciparum [1] came out at 0.92 µg/mL (≈ 1.81 µM).
The same measure, in the same setting: then `CC(C)CC(NS(=O)(=O)c1ccc(N)cc1)c1nc2ccccc2c(=O)n1-c1cccc([N+](=O)[O-])c1` (stereo not drawn), with 0.78 µg/mL (≈ 1.54 µM).
Still for that read-out and setting: the same measure for `CC(C)CC(NS(=O)(=O)c1ccc(N)cc1)c1nc2ccccc2c(=O)n1-c1ccccc1F` (stereo not drawn): 1.01 µg/mL (≈ 2.11 µM); for `COc1cc(Cc2cnc(N)nc2N)cc(OC)c1OC` [TRIMETHOPRIM]: 0.38 µg/mL (≈ 1.31 µM).
For `CC(C)CC(NS(=O)(=O)c1ccc(N)cc1)c1nc2ccccc2c(=O)n1-c1ccccc1Br` (stereo not drawn), the IC50 was 0.068 µg/mL (≈ 0.126 µM) with Plasmodium falciparum [1], 3380 ppm in the data set with Plasmodium falciparum [2] and 168 nM on Dihydrofolate reductase. Also, the EC50 in the data set with Plasmodium falciparum [3] came out at 2831 ppm. Further, in data set [4], the Ratio CC50/EC50 turned out to be 20.6. Moreover, in the data set with Vero, the Activity result is “Non-Toxic”. Also, in data set [5], the “Ratio IC50” value is given as 164.83.
As for `CCc1nc(N)nc(N)c1-c1ccc(Cl)cc1` [PYRIMETHAMINE], the IC50 in the data set with Plasmodium falciparum [1] is 0.25 µg/mL (≈ 1.01 µM).
`CC(C)CC(NS(=O)(=O)c1ccc(N)cc1)c1nc2ccccc2c(=O)n1-c1ccc(Cl)cc1` (stereo not drawn): the IC50 in the data set with Plasmodium falciparum [1] is 0.068 µg/mL (≈ 0.137 µM); in the data set with Plasmodium falciparum [2] it was 96.38 ppm; on Dihydrofolate reductase, 56.3 nM. The molecule further yielded an EC50 with Plasmodium falciparum [3] of 115.61 ppm. For the same molecule, the Ratio CC50/EC50 in data set [4] worked out at 87.7. The Activity result with Vero was “Non-Toxic”. Also, the “Ratio IC50” value in data set [5] is reported as 535.71.
The molecule `CC(C)CC(NS(=O)(=O)c1ccc(N)cc1)c1nc2ccccc2c(=O)n1Nc1ccccc1` (stereo not drawn) registered an IC50 in the data set with Plasmodium falciparum [1] of 1.05 µg/mL (≈ 2.2 µM).
The same measure, in the same setting: the same measure for `CC(C)CC(NS(=O)(=O)c1ccc(N)cc1)c1nc2ccccc2c(=O)n1-c1ccc([N+](=O)[O-])cc1` (stereo not drawn): 0.84 µg/mL (≈ 1.65 µM).
Turning to `CC(C)CC(NS(=O)(=O)c1ccc(N)cc1)c1nc2ccccc2c(=O)n1-c1ccc(Br)cc1` (stereo not drawn), the IC50 was 0.068 µg/mL (≈ 0.126 µM) in the data set with Plasmodium falciparum [1], 37240 ppm in the data set with Plasmodium falciparum [2] and 161 nM on Dihydrofolate reductase. Also, the EC50 with Plasmodium falciparum [3] was found to be 1909 ppm. In data set [4], the Ratio CC50/EC50 came out at 15.3. In addition, the Activity result in the data set on Vero was “Non-Toxic”. In addition, in data set [5], the “Ratio IC50” value is 172.14.
`Cc1ccc(-n2c(C(CC(C)C)NS(=O)(=O)c3ccc(N)cc3)nc3ccccc3c2=O)cc1` (stereo not drawn) yielded an IC50 in the data set on Plasmodium falciparum [1] of 0.67 µg/mL (≈ 1.41 µM).
The same measure, in the same setting: the same measure for `COc1cccc(-n2c(C(CC(C)C)NS(=O)(=O)c3ccc(N)cc3)nc3ccccc3c2=O)c1` (stereo not drawn): 0.78 µg/mL (≈ 1.58 µM); for `COc1ccccc1-n1c(C(CC(C)C)NS(=O)(=O)c2ccc(N)cc2)nc2ccccc2c1=O` (stereo not drawn): 0.72 µg/mL (≈ 1.46 µM).
The same measure, in the same setting: the same measure for `CC(C)CC(NS(=O)(=O)c1ccc(N)cc1)c1nc2ccccc2c(=O)n1-c1ccc(F)cc1` (stereo not drawn): 1.12 µg/mL (≈ 2.33 µM).
As to `CC(C)CC(NS(=O)(=O)c1ccc(N)cc1)c1nc2ccccc2c(=O)n1-c1cccc(Cl)c1` (stereo not drawn), the IC50 was 0.068 µg/mL (≈ 0.137 µM) with Plasmodium falciparum [1], 524.8 ppm with Plasmodium falciparum [2] and 72.4 nM at Dihydrofolate reductase. In addition, in the data set on Plasmodium falciparum [3], the EC50 was 368.97 ppm. In addition, in data set [4], the Ratio CC50/EC50 is 50.6. The Activity result in the data set with Vero is “Non-Toxic”. The “Ratio IC50” value in data set [5] was determined as 416.66.
Molecule `CC(C)CC(NS(=O)(=O)c1ccc(N)cc1)c1nc2ccccc2c(=O)n1-c1ccccc1Cl` (stereo not drawn) returned an IC50 with Plasmodium falciparum [1] of 0.136 µg/mL (≈ 0.274 µM).
`COc1ccc(-n2c(C(CC(C)C)NS(=O)(=O)c3ccc(N)cc3)nc3ccccc3c2=O)cc1` (stereo not drawn): the IC50 is 0.068 µg/mL (≈ 0.138 µM) with Plasmodium falciparum [1], 8317 ppm in the data set with Plasmodium falciparum [2] and 97.4 nM at Dihydrofolate reductase. The molecule also registered an EC50 in the data set on Plasmodium falciparum [3] of 1009 ppm. In addition, in data set [4], the Ratio CC50/EC50 turned out to be 19500. Also, in the data set on Vero, the Activity result was “Non-Toxic”. Further, in data set [5], the “Ratio IC50” value stood at 312.5.
On to `CC(C)CC(NS(=O)(=O)c1ccc(N)cc1)c1nc2ccccc2c(=O)n1-c1cccc(Br)c1` (stereo not drawn), for which the IC50 with Plasmodium falciparum [1] was 0.78 µg/mL (≈ 1.44 µM).
For `Cc1cccc(-n2c(C(CC(C)C)NS(=O)(=O)c3ccc(N)cc3)nc3ccccc3c2=O)c1` (stereo not drawn), in the data set on Plasmodium falciparum [1], the IC50 came to 1.28 µg/mL (≈ 2.69 µM).
The same measure, in the same setting: the same measure for `CC(C)CC(NS(=O)(=O)c1ccc(N)cc1)c1nc2ccccc2c(=O)n1-c1ccccc1` (stereo not drawn): 0.68 µg/mL (≈ 1.47 µM).
Take `Cc1ccccc1-n1c(C(CC(C)C)NS(=O)(=O)c2ccc(N)cc2)nc2ccccc2c1=O` (stereo not drawn): the IC50 in the data set on Plasmodium falciparum [1] stood at 0.72 µg/mL (≈ 1.51 µM).
`CCN(CC)CCCC(C)Nc1ccnc2cc(Cl)ccc12` (stereo not drawn) [CHLOROQUINE]: the EC50 in the data set on Plasmodium falciparum [3] is 28.97 ppm. The IC50 on Dihydrofolate reductase was 31.3 nM.
